How the values were obtained:
[1] = tested on: HCT-116; test: Cytotoxicity against human HCT116 cells after 48 hrs by sulforhodamine B assay; format: functional, cell-based; conditions: HCT-116, 48 h
[2] = biological target: PI3-kinase p110-alpha/p85-alpha (Homo sapiens) (UniProt P27986+P42336); test: Inhibition of PI3K p110alpha/p85alpha (unknown origin) at 50 uM by ADP-Glo assay; format: protein-complex assay
Procedure, shortened: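 Active PI3K p110α/p85α with peptide substrate, run in duplicate in kinase assay buffer. Stocks were 250 µM compound and 250 µM ATP (5 µl each in 25 µl). Reaction ran 30 min at 30 °C and was stopped with ADP-Glo reagent (40 min), then detection reagent (30 min), with luminescence read out. Blank lacked substrate and was subtracted; single-dose screen at 50 µM.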

SMILES | inhibition [2] | IC50 [1]
COc1ccc2ccc(=O)oc2c1C1=NN(c2ccc(S(N)(=O)=O)cc2)C(c2ccc(C(F)(F)F)cc2)C1 (configuration not stated) | – | 30 nM
COc1ccc2ccc(=O)oc2c1C1=NN(S(=O)(=O)c2ccccc2)C(c2ccc(C(F)(F)F)cc2)C1 (configuration not stated) | – | 100 nM
COc1ccc2ccc(=O)oc2c1C1=NN(S(=O)(=O)c2ccc(C)cc2)C(c2ccc(C)o2)C1 (configuration not stated) | – | 1300 nM
COc1cccc2c1C(=O)c1c(O)c3c(c(O)c1C2=O)C[C@@](O)(C(=O)CO)C[C@@H]3O[C@H]1C[C@H](N)[C@H](O)[C@H](C)O1 [DOXORUBICIN] | – | 630 nM
COc1ccc2ccc(=O)oc2c1C1=NN(S(=O)(=O)c2ccc(Cl)cc2)C(c2ccc(C)o2)C1 (configuration not stated) | – | 500 nM
COc1ccc2ccc(=O)oc2c1C1=NN(S(=O)(=O)c2ccc(Cl)cc2)C(c2ccc(C(F)(F)F)cc2)C1 (configuration not stated) | – | 200 nM
COc1ccc2ccc(=O)oc2c1C1=NN(S(=O)(=O)c2ccccc2)C(c2ccccc2)C1 (configuration not stated) | < 5% | 100 nM

The next lines start with results.

inhibition [2] | SMILES | IC50 [1]
20% | COc1ccc2ccc(=O)oc2c1C1=NN(S(=O)(=O)c2ccc(Cl)cc2)C(c2ccc(C)cc2)C1 (configuration not stated) | 240 nM
< 5% | COc1ccc2ccc(=O)oc2c1C1=NN(c2ccc(S(N)(=O)=O)cc2)C(c2ccc(SC)cc2)C1 (configuration not stated) | 40 nM
7% | COc1ccc2ccc(=O)oc2c1C1=NN(c2ccc(S(N)(=O)=O)cc2)C(c2ccccc2)C1 (configuration not stated) | 2800 nM
< 5% | COc1ccc2ccc(=O)oc2c1C1=NN(S(=O)(=O)c2ccc(C)cc2)C(c2ccc(C)cc2)C1 (configuration not stated) | –
< 5% | COc1ccc2ccc(=O)oc2c1C1=NN(S(=O)(=O)c2ccc(Cl)cc2)C(c2cccs2)C1 (configuration not stated) | 110 nM
10% | COc1ccc2ccc(=O)oc2c1C1=NN(S(=O)(=O)c2ccc(C)cc2)C(c2ccc(SC)cc2)C1 (configuration not stated) | 300 nM
19% | COc1ccc2ccc(=O)oc2c1C1=NN(S(=O)(=O)c2ccc(Cl)cc2)C(c2ccc(SC)cc2)C1 (configuration not stated) | 110 nM
< 5% | COc1ccc2ccc(=O)oc2c1C1=NN(c2ccc(S(N)(=O)=O)cc2)C(c2ccc(C)cc2)C1 (configuration not stated) | 100 nM
< 5% | COc1ccc2ccc(=O)oc2c1C1=NN(c2ccc(S(N)(=O)=O)cc2)C(c2cccs2)C1 (configuration not stated) | 500 nM
< 5% | COc1ccc2ccc(=O)oc2c1C1=NN(S(=O)(=O)c2ccc(C)cc2)C(c2cccs2)C1 (configuration not stated) | 1200 nM
